Results published in ChEMBL document CHEMBL3352115, “Discovery of APD334: Design of a Clinical Stage Functional Antagonist of the Sphingosine-1-phosphate-1 Receptor” (ACS Med Chem Lett, 2014).
Active and inactive are the calls of the source. The rule behind the calls is not given here.

What was measured:
[1] = test system: Canis familiaris; test: Reduction in peripheral lymphocyte count in orally dosed dog measured after 24 hrs; type: ADME, organism-based; conditions: Canis lupus familiaris
[2] = Drug level in Sprague-Dawley rat brain at 14.5 ug/hr/kg dosed as constant infusion measured after 48 hrs; type: ADME, organism-based; conditions: iv, read-out: Drug uptake
How it was run: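 Male Sprague–Dawley rats given constant infusion at 14.5 μg/h/kg for 48 h; brain and plasma concentrations measured at 48 h.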

[3] = Ratio of drug level in brain to plasma of Sprague-Dawley rat at 14.5 ug/hr/kg dosed as constant infusion measured after 48 hrs; type: ADME, organism-based; conditions: iv, read-out: BPR
How it was run: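 Male Sprague–Dawley rats given 48 h constant infusion at 14.5 μg/h/kg; brain and plasma concentrations measured at 48 h to give B/P ratio.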

[4] = test system: Mus musculus; test: Reduction in lymphocyte infiltration in C57Bl/6 mouse experimental autoimmune encephalomyelitis model of multiple sclerosis at 3 mg/kg dosed once daily beginning on day 18 and continued to day 37 by immunofluorescent staining method; type: functional, organism-based; parameters: dose 3 mg/kg
How it was run: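 Therapeutic EAE in female C57Bl/6 mice, dosing from day 18; spinal cord and brain collected day 37; cerebellum sections immunostained for CD45 and CD3 with DAPI counterstain; inflammatory foci and infiltrating lymphocytes assessed.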

[5] = test system: Rattus norvegicus; test: Reduction in ankle diameter in Lewis rat collagen-induced arthritis model at 1 mg/kg, po qd measured on day 17 (reference value: +/- inches); type: functional
How it was run: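 Female Lewis rats with collagen-induced arthritis, prophylactic daily oral dosing; ankle diameter (inches) and body weight recorded at day 17 end point; mean ± SEM.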

[6] = test system: Rattus norvegicus; test: Improvement histological parameters of knee and ankles in Lewis rat collagen-induced arthritis model at 1 mg/kg, po qd measured on day 17; type: functional, organism-based; parameters: dose 1 mg/kg; conditions: Ankle/Knee
[7] = molecular target: Cytochrome P450 1A2 (Homo sapiens, UniProt P05177); test: Inhibition of CYP1A2 (unknown origin); type: ADME
[8] = molecular target: Cytochrome P450 2C19 (Homo sapiens, UniProt P33261); test: Inhibition of CYP2C19 (unknown origin); type: ADME
[9] = Activation of Inward rectifier potassium channel in human atrial myocytes; type: cell-based; conditions: Cardiac atrium
How it was run: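 In vitro activation of the inward-rectifying potassium channel (IKACh) in human atrial myocytes, run alongside S1P as reference agonist; potency expressed as EC50.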

[10] = test system: Salmonella typhimurium; test: Genotoxicity in Salmonella typhimurium in presence of rat liver S9 fraction by Ames bacterial reverse mutation assay; type: toxicity, organism-based; conditions: salmonella enterica subsp. enterica serovar typhimurium
[11] = test system: Canis familiaris; test: Effect on heart rate in telemeterized dog up to 40 mg/kg; type: ADME, organism-based, Canis lupus familiaris; parameters: dose 40 mg/kg; conditions: in vivo
How it was run: (§1)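 Telemeterized dogs dosed at levels up to 40 mg/kg; pulse pressure, heart rate, body temperature and ECG parameters monitored.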

[12] = test system: Canis familiaris; test: Effect on body temperature in telemeterized dog up to 40 mg/kg; type: ADME, organism-based, Canis lupus familiaris; parameters: dose 40 mg/kg; conditions: in vivo; how it was run: as §1
[13] = test system: Rattus norvegicus; test: Effect on neurobehaviour in Sprague-Dawley rat up to 350 mg/kg; type: ADME, organism-based; parameters: dose 350 mg/kg; conditions: in vivo
How it was run: (§2)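 CNS (neurobehavioral) and respiratory safety studies in SD rats, doses up to 350 mg/kg.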

[14] = test system: Rattus norvegicus; test: Effect on respiratory function in Sprague-Dawley rat up to 350 mg/kg; type: ADME, organism-based; parameters: dose 350 mg/kg; conditions: in vivo; how it was run: as §2
[15] = test system: Rattus norvegicus; test: Toxicity in Sprague-Dawley rat assessed as induction of CNS clinical changes at 1000 mg/kg during 14 day repeat dose study; type: organism-based, Central nervous system; parameters: dose 1000 mg/kg; conditions: in vivo, 336 h
How it was run: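 14-day repeat-dose rat toxicity study with dose groups of 30, 100, 300 and 1000 mg/kg; animals monitored for tolerability, mortality and CNS clinical signs.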

[16] = Cmax in Sprague-Dawley rat at 300 mg/kg; type: ADME, organism-based; parameters: dose 300 mg/kg; conditions: in vivo
How it was run: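 Sprague–Dawley rats dosed at 300 and 1000 mg/kg in a separate dose-proportionality exposure study; Cmax determined.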

[17] = test system: Rattus norvegicus; test: Effect on liver function in Sprague-Dawley rat at 30 to 1000 mg/kg; type: ADME, organism-based; parameters: dose 30-1000 mg/kg; conditions: in vivo
[18] = molecular target: T1, Sphingosine 1-phosphate receptor 1 (Homo sapiens, UniProt P21453); test: Agonist activity at human S1P1 receptor assessed as cAMP accumulation by HTRF assay relative to S1P; type: functional
How it was run: (§3)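 HTRF cyclase (cAMP) functional assay at S1P1 of each species; EC50 taken as mean of three or more replicates; efficacy given as % agonism relative to S1P.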

[19] = Half life in human liver microsomes; type: ADME
How it was run: (§4)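 Stability on incubation with liver microsomes of each species; half-life reported.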

[20] = molecular target: T1, Sphingosine 1-phosphate receptor 1; test: Induction of internalization of HA-tagged human S1P1 receptor expressed in CHO cells; type: cell-based
How it was run: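 CHO cells expressing HA-tagged human S1P1; receptor internalization measured, IC50 derived.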

[21] = molecular target: Sphingosine 1-phosphate receptor 1 (Rattus norvegicus, UniProt P48303); test: Agonist activity at rat S1P1 receptor assessed as cAMP accumulation by HTRF assay; type: functional; how it was run: as §3
[22] = molecular target: Sphingosine-1-phosphate receptor 1 (Canis lupus familiaris, UniProt W5VNF7); test: Agonist activity at dog S1P1 receptor assessed as cAMP accumulation by HTRF assay; type: functional; how it was run: as §3
[23] = molecular target: Sphingosine-1-phosphate receptor 1 (Canis lupus familiaris) (UniProt W5VNF7); test: Agonist activity at dog S1P1 receptor assessed as cAMP accumulation by HTRF assay relative to S1P; type: functional; how it was run: as §3
[24] = molecular target: Sphingosine 1-phosphate receptor 1 (Macaca mulatta, UniProt H9EUW9); test: Agonist activity at monkey S1P1 receptor assessed as cAMP accumulation by HTRF assay; type: functional; how it was run: as §3
[25] = molecular target: Sphingosine 1-phosphate receptor 1 (Macaca mulatta) (UniProt H9EUW9); test: Agonist activity at monkey S1P1 receptor assessed as cAMP accumulation by HTRF assay relative to S1P; type: functional; how it was run: as §3
[26] = molecular target: T1, Sphingosine 1-phosphate receptor 1; test: Agonist activity at human S1P1 receptor by beta-arrestin recruitment assay relative to S1P
[27] = Half life in dog liver microsomes; type: ADME, Canis lupus familiaris; how it was run: as §4
[28] = Systemic clearance in monkey at 1 mg/kg, iv; type: ADME, organism-based, Macaca mulatta; parameters: dose 1 mg/kg, route intravenous; conditions: rhesus monkey, in vivo
[29] = test system: Mus musculus; test: Systemic clearance in mouse at 1 mg/kg, iv relative to liver blood flow; type: ADME, organism-based; parameters: dose 1 mg/kg, route intravenous; conditions: in vivo
[30] = test system: Rattus norvegicus; test: Systemic clearance in rat at 1 mg/kg, iv relative to liver blood flow; type: ADME, organism-based; parameters: dose 1 mg/kg, route intravenous; conditions: in vivo
[31] = Volume of distribution at steady state in rat at 1 mg/kg, iv; type: ADME, organism-based; parameters: dose 1 mg/kg, route intravenous; conditions: in vivo, read-out: Vdss
[32] = Volume of distribution at steady state in monkey at 1 mg/kg, iv; type: ADME, organism-based, Macaca mulatta; parameters: dose 1 mg/kg, route intravenous; conditions: rhesus monkey, in vivo, read-out: Vdss
[33] = Cmax in rat at 1 mg/kg, iv or 1 mg/kg, po; type: ADME, organism-based; conditions: in vivo
[34] = Tmax in rat at 1 mg/kg, iv or 1 mg/kg, po; type: ADME, organism-based; conditions: in vivo
[35] = Tmax in dog at 1 mg/kg, iv or 3 mg/kg, po; type: ADME, organism-based, Canis lupus familiaris; conditions: in vivo
[36] = Tmax in monkey at 1 mg/kg, iv or 3 mg/kg, po; type: ADME, organism-based, Macaca mulatta; conditions: rhesus monkey, in vivo
[37] = AUC (0 to infinity) in rat at 1 mg/kg, iv or 1 mg/kg, po; type: ADME, organism-based; conditions: plasma
How it was run: (§5)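 Preclinical iv/po PK; amorphous free acid dosed orally as a suspension in 0.5% methyl cellulose; clearance and Vss from intravenous administration.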

[38] = AUC (0 to infinity) in dog at 1 mg/kg, iv or 3 mg/kg, po; type: ADME, organism-based, Canis lupus familiaris; conditions: plasma; how it was run: as §5
[39] = Oral bioavailability in mouse at 1 mg/kg; type: ADME, organism-based; conditions: in vivo
[40] = Oral bioavailability in rat at 1 mg/kg; type: ADME, organism-based; conditions: in vivo
[41] = test system: Mus musculus; test: Reduction in peripheral lymphocyte count in orally dosed mouse measured after 24 hrs; type: ADME, organism-based

T1 sequence (P21453 whole entry): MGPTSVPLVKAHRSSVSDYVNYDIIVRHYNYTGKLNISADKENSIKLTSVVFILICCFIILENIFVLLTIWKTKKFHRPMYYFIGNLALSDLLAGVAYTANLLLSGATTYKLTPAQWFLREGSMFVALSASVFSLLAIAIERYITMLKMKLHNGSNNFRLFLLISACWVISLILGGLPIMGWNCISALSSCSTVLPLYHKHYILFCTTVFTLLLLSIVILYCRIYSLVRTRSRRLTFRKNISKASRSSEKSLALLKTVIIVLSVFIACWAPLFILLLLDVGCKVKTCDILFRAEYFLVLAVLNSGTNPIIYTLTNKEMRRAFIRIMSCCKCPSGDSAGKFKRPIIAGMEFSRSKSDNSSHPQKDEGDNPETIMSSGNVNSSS
Sphingosine 1-phosphate receptor 1 (Macaca mulatta, UniProt H9EUW9), sequence (H9EUW9 whole entry): as the sequence (P21453 whole entry) above, with P3S, H12L, I37T, K41R, S189P, I241M, E365D counted along it
Sphingosine 1-phosphate receptor 1 (Macaca mulatta), sequence (H9EUW9 as listed by the source): as the sequence (P21453 whole entry) above, with P3S, H12L, I37T, K41R, S189P, I241M, E365D counted along it
Sphingosine 1-phosphate receptor 1 (Rattus norvegicus, UniProt P48303), sequence (P48303 whole entry): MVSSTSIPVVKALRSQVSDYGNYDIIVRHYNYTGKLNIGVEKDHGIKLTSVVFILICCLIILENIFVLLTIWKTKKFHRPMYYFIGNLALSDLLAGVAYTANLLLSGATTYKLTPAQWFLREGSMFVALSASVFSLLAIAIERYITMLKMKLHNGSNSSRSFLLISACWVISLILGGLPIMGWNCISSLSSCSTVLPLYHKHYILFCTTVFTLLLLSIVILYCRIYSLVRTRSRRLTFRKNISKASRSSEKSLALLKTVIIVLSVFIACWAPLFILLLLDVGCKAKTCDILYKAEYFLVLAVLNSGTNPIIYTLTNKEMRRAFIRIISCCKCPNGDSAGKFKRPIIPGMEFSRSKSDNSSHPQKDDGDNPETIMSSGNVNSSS
Cytochrome P450 2C19, sequence (P33261 whole entry): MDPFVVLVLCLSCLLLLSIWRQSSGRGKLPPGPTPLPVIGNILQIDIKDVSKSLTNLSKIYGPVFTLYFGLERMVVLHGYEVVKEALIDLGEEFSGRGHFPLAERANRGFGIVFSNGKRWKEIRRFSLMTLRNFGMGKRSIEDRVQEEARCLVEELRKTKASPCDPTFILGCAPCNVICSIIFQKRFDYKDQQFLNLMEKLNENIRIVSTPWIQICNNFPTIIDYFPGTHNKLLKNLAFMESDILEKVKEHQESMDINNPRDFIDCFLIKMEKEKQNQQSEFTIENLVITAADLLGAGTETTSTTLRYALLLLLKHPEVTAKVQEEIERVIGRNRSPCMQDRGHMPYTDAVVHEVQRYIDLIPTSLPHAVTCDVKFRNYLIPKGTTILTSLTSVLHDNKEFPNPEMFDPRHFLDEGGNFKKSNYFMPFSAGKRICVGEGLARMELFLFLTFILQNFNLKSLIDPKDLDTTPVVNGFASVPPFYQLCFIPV
Cytochrome P450 1A2, sequence (P05177 whole entry): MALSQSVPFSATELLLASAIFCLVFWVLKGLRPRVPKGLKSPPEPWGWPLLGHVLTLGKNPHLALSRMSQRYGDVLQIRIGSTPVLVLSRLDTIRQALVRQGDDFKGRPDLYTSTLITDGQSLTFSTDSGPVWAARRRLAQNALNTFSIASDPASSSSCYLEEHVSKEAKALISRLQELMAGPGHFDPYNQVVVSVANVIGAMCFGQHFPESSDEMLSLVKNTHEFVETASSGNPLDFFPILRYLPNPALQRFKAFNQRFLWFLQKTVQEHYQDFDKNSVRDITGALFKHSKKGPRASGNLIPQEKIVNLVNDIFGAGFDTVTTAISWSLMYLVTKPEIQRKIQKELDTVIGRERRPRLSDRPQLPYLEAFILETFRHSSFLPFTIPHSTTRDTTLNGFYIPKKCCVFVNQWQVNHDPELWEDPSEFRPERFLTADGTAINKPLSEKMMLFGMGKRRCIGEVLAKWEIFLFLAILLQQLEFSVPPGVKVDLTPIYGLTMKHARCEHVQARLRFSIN
Sphingosine-1-phosphate receptor 1 (Canis lupus familiaris), sequence (W5VNF7 as listed by the source): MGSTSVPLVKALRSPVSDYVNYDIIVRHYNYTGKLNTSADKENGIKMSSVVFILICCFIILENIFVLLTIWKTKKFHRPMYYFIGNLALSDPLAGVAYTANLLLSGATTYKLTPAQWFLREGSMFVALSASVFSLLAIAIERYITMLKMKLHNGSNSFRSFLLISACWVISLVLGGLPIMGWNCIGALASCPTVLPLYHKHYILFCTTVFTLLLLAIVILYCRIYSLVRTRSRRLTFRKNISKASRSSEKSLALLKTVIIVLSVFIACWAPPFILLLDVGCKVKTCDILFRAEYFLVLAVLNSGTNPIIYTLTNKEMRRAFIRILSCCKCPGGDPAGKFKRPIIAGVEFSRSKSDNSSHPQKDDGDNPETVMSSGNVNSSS
Sphingosine-1-phosphate receptor 1, sequence (W5VNF7 whole entry): as the sequence (W5VNF7 as listed by the source) above

## O=C(O)C[C@H]1CCc2c1[nH]c1ccc(OCc3ccc(C4CCCC4)c(C(F)(F)F)c3)cc21 [ETRASIMOD]
[1]
  IC50: 58 nM
[2]
  concentration at 48 h: 0.21 µM
[3]
  Kp at 48 h: 1.9
[4]
  Activity: Active
[5]
  Activity: 0.2803 inches
[6]
  Activity: Active
[7]
  IC50: > 50000 nM
[8]
  IC50: > 50000 nM
[9]
  EC50: 29.9 nM
[10]
  Activity: Non-toxic
[11]
  Activity: Non-toxic
[12]
  Activity: Non-toxic
[13]
  Activity: Non-toxic
[14]
  Activity: Non-toxic
[15]
  Activity: Toxic
[16]
  Cmax: 136 µM
[17]
  Activity: Non-toxic
[18]
  Emax: 102%
[19]
  half-life: > 1 h
[20]
  IC50: 1.88 nM
[21]
  EC50: 0.32 nM
[22]
  EC50: 0.34 nM
[23]
  Emax: 87%
[24]
  EC50: 0.32 nM
[25]
  Emax: 95%
[26]
  Emax: 110%
[27]
  half-life: > 1 h
[28]
  clearance: 0.947 mL/min/kg
[29]
  CL: 2%
[30]
  CL: 3.45%
[31]
  Vd: 1.61 L/kg
[32]
  Vd: 0.411 L/kg
[33]
  Cmax: 218 ng/mL
[34]
  Tmax: 7.33 h
[35]
  Tmax: 7.33 h
[36]
  Tmax: 3.33 h
[37]
  AUC(0-inf): 3790 ng·h/mL
[38]
  AUC(0-inf): 164000 ng·h/mL
[39]
  bioavailability: 100%
[40]
  bioavailability: 54%
[41]
  IC50: 101 nM
